From ChEMBL document CHEMBL1155459, “On-bead screening of a combinatorial fumaric acid derived peptide library yields antiplasmodial cysteine protease inhibitors with unusual peptide sequences” (J Med Chem, 2009)
Values belong to the compound of their own block, whether it stands above or below them. Calls of active or inactive are those of the source. The calls are words filed in the database; no cut-off is given here. Square brackets hold non-standard residues; d marks the D form. Peptide text beside a SMILES is read from it. * marks the point of attachment. Fumaroyl(GlyGlyPheOH) = O=C(/C=C/C(=O)*)NCC(=O)NCC(=O)N[C@@H](Cc1ccccc1)C(=O)O; Chg = N[C@H](C(=O)O)C1CCCCC1; Dap = NC[C@H](N)C(=O)O

Legend:
[1] = biological target: Rhodesain (Trypanosoma brucei rhodesiense) (UniProt Q95PM0); test: Inhibition of Trypanosoma brucei rhodesiense recombinant rhodesain at 200 uM
[2] = Inhibition of Plasmodium falciparum recombinant falcipain-2 expressed in Escherichia coli […] using Cbz-Leu-Arg-AMC as substrate by spectrofluorometry
[3] = Inhibition of Plasmodium falciparum falcipain-2 after 12 hrs by fluorescence spectroscopy-based on-bead assay; parameters: concentration or dose not given beside the values; conditions: concentration not given here
Outline: (§1)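 Library members on resin (PEGA, theoretical loading 0.40 mmol/g; added as DMSO suspension, 0.64 mM final inhibitor) preincubated with enzyme 12 h, then Cbz-Phe-Arg-AMC 40 μM added; AMC release followed by fluorescence (ex 380/em 460 nm). Kinetics compared with inhibitor-free amino-PEGA resin.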

[4] = biological target: Rhodesain (Trypanosoma brucei rhodesiense) (UniProt Q95PM0); test: Inhibition of Trypanosoma brucei rhodesiense rhodesain after 12 hrs by fluorescence spectroscopy-based on-bead assay; parameters: concentration or dose not given beside the values; conditions: concentration not given here; outline: as §1
[5] = biological target: Procathepsin L (Bos taurus, UniProt P25975); test: Inhibition of bovine spleen cathepsin L
Outline: (§2)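 Cathepsin L (bovine spleen) or B (human liver) hydrolysis of Cbz-Phe-Arg-AMC (40 μM) followed by fluorescence for 5-10 min without preincubation at 0.1-80 μM inhibitor, 10% DMSO final.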

[6] = biological target: T1, Cathepsin B (Homo sapiens, UniProt P07858); test: Inhibition of human liver cathepsin B at 100 uM
[7] = biological target: Rhodesain (Trypanosoma brucei rhodesiense) (UniProt Q95PM0); test: Inhibition of Trypanosoma brucei rhodesiense recombinant rhodesain at 100 uM
Outline: (§3)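 Single-point screen at 100 μM inhibitor (final). Recombinant enzyme in 50 mM acetate pH 5.5, 5 mM EDTA, 200 mM NaCl, 5 mM DTT, 10% DMSO final; Cbz-Phe-Arg-AMC 40 μM (or Cbz-Leu-Arg-AMC 25 μM) hydrolysis followed by fluorescence (ex 380/em 460 nm). % inhibition = 100(1 − vi/vc) from progress-curve slopes vs DMSO control; at least two independent assays.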

[8] = tested on: Plasmodium falciparum; test: Inhibition of Plasmodium falciparum recombinant falcipain-2 expressed in Escherichia coli at 100 uM after 20 min by spectrofluorometry; outline: as §3
[9] = biological target: Rhodesain (Trypanosoma brucei rhodesiense, UniProt Q95PM0); test: Inhibition of Trypanosoma brucei rhodesiense recombinant rhodesain
[10] = tested on: Plasmodium falciparum; test: Antiplasmodial activity against Plasmodium falciparum FCBR by fluorometric method; type: functional, organism-based, FCBR/Columbia
[11] = biological target: T1, Cathepsin B; test: Inhibition of human liver cathepsin B; outline: as §2
[12] = Inhibition of Plasmodium falciparum recombinant falcipain-2 expressed in Escherichia coli after 20 min using Cbz-Phe-Arg-AMC as substrate by spectrofluorometry; conditions: in the assay text read “over 5-10 min” for “after 20 min”
Outline: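 Continuous assay without preincubation. Recombinant falcipain-2 in 50 mM acetate pH 5.5, 5 mM EDTA, 200 mM NaCl, 5 mM DTT, 10% DMSO final; Cbz-Phe-Arg-AMC (40 μM, Km 21.5 μM) or Cbz-Leu-Arg-AMC (25 μM, Km 8.4 μM). Fluorescence monitored 5-10 min at 0.1-80 μM inhibitor. Ki from Dixon plot, corrected to zero substrate; at least two independent assays.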

[13] = tested on: Trypanosoma brucei brucei; test: Antitrypanosomal activity against Trypanosoma brucei brucei; type: functional, organism-based
[14] = biological target: T1, Cathepsin B; test: Inhibition of human liver cathepsin B at 200 uM measured after dialysis
Outline: (§4)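 Human liver cathepsin B activity measured with 200 μM inhibitor before and after 3 h of continuous dialysis against assay buffer, to test reversibility.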

[15] = biological target: T1, Cathepsin B; test: Inhibition of human liver cathepsin B at 200 uM measured before dialysis; outline: as §4
[16] = Inhibition of Plasmodium falciparum falcipain-2 by fluorescence enzyme assay
[17] = Plasmodium falciparum, FCBR/Columbia, read-out: IC50

Rhodesain, sequence (Q95PM0 whole entry): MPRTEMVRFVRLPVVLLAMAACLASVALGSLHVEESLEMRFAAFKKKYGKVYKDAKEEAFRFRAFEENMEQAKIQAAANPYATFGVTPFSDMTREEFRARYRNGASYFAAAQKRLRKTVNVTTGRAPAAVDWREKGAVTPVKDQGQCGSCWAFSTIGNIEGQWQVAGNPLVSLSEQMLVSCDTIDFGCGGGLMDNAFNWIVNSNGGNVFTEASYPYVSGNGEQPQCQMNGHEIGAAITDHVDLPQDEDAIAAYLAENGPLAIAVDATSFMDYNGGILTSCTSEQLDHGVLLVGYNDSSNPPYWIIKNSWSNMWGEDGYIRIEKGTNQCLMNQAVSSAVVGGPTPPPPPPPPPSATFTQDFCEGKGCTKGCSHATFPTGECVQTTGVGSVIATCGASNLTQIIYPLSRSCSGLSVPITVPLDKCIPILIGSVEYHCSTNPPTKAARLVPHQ
Rhodesain (Trypanosoma brucei rhodesiense), sequence (Q95PM0 1-450): as the sequence (Q95PM0 whole entry) above
Procathepsin L, sequence (P25975 whole entry): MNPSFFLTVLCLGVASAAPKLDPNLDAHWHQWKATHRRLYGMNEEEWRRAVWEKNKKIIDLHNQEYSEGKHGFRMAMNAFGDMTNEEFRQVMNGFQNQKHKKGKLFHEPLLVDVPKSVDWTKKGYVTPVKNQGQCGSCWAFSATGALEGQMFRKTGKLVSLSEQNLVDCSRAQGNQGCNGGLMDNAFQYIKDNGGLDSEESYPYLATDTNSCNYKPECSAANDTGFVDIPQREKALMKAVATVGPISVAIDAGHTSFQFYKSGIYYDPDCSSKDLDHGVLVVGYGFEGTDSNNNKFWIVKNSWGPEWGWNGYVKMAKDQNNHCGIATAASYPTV

inhibition [1]: 28%
SMILES: N=C(N)c1ccc(OCCCCCOc2ccc(C(=N)N)cc2)cc1

SMILES: CC(C)C[C@H](NC(=O)[C@H](C)NC(=O)/C=C/C(=O)N[C@@H](C)C(=O)NCC(=O)N[C@@H](Cc1ccccc1)C(=O)O)C(=O)N[C@@H](CC(C)C)C(=O)N[C@H](C(N)=O)C(C)C (HELM PEPTIDE1{[C[C@H](NC(=O)/C=C/C(=O)[*:2])C(=O)NCC(=O)N[C@@H](Cc1ccccc1)C(=O)O].A.L.L.V.[am]}$$$$V2.0)
Ki [2]: 9.5 µM | inhibition [3]: 58% | inhibition [4]: 67% | Ki [5]: 33.6 µM | inhibition [6]: 45% | inhibition [7]: 96% | inhibition [8]: 86% | Ki [9]: 1.3 µM

SMILES: CC(C)C[C@H](NC(=O)[C@H](Cc1ccccc1)NC(=O)/C=C/C(=O)NCC(=O)NCC(=O)N[C@@H](Cc1ccccc1)C(=O)O)C(=O)N[C@@H](CC(C)C)C(=O)N[C@H](C(N)=O)C(C)C (HELM PEPTIDE1{[O=C(/C=C/C(=O)[*:2])NCC(=O)NCC(=O)N[C@@H](Cc1ccccc1)C(=O)O].F.L.L.V.[am]}$$$$V2.0)
inhibition [3]: 69% | IC50 [10]: Not Active | Ki [11]: 22.9 µM | inhibition [4]: 69% | Ki [5]: 34.8 µM | inhibition [6]: 73% | inhibition [7]: 68% | inhibition [8]: 100% | Ki [9]: 0.2 µM | Ki [12]: 0.8 µM

SMILES: CC(C)[C@H](NC(=O)[C@H](C)NC(=O)[C@@H](NC(=O)[C@H](CC(N)=O)NC(=O)/C=C/C(=O)NCC(=O)NCC(=O)N[C@@H](Cc1ccccc1)C(=O)O)C1CCCCC1)C(N)=O (HELM PEPTIDE1{[O=C(/C=C/C(=O)[*:2])NCC(=O)NCC(=O)N[C@@H](Cc1ccccc1)C(=O)O].N.[O=C([C@@H](N[*:1])C1CCCCC1)[*:2]].A.V.[am]}$$$$V2.0)
inhibition [3]: 73% | IC50 [10, 17]: 75 µM | Ki [11]: 22.2 µM | inhibition [4]: 26% | inhibition [6]: 78% | inhibition [7]: 98% | inhibition [8]: 79% | Ki [9]: 0.4 µM | Ki [12]: 12.2 µM

SMILES: CC(C)[C@H](NC(=O)[C@@H](NC(=O)[C@@H](NC(=O)[C@H](CC(N)=O)NC(=O)/C=C/C(=O)NCC(=O)NCC(=O)N[C@@H](Cc1ccccc1)C(=O)O)C1CCCCC1)C(C)C)C(N)=O (HELM PEPTIDE1{[O=C(/C=C/C(=O)[*:2])NCC(=O)NCC(=O)N[C@@H](Cc1ccccc1)C(=O)O].N.[O=C([C@@H](N[*:1])C1CCCCC1)[*:2]].V.V.[am]}$$$$V2.0)
IC50 [13]: Not Active | inhibition [3]: 61% | IC50 [10, 17]: 32 µM | inhibition [14]: 73% | Ki [11]: 1.4 µM | inhibition [4]: 46% | Ki [5]: 37.5 µM | inhibition [6]: 100% | inhibition [15]: 74% | inhibition [7]: 96% | inhibition [8]: 90% | Ki [9]: 0.08 µM | Ki [12]: 5.2 µM

SMILES: CC(C)[C@H](NC(=O)[C@@H](NC(=O)[C@@H](NC(=O)[C@H](CCC(N)=O)NC(=O)/C=C/C(=O)NCC(=O)NCC(=O)N[C@@H](Cc1ccccc1)C(=O)O)C1CCCCC1)C(C)C)C(N)=O (HELM PEPTIDE1{[O=C(/C=C/C(=O)[*:2])NCC(=O)NCC(=O)N[C@@H](Cc1ccccc1)C(=O)O].Q.[O=C([C@@H](N[*:1])C1CCCCC1)[*:2]].V.V.[am]}$$$$V2.0)
IC50 [13]: Not Active | inhibition [3]: 51% | IC50 [10, 17]: 27 µM | inhibition [4]: 53% | inhibition [6]: 81% | inhibition [7]: 99% | inhibition [8]: 83% | Ki [9]: 0.08 µM | Ki [12]: 1.5 µM

SMILES: CC(=O)NC[C@H](NC(=O)/C=C/C(=O)NCC(=O)NCC(=O)N[C@@H](Cc1ccccc1)C(=O)O)C(=O)N[C@@H](CC(C)C)C(=O)N[C@@H](CC(C)C)C(=O)N[C@H](C(N)=O)C(C)C (HELM PEPTIDE1{[O=C(/C=C/C(=O)[*:2])NCC(=O)NCC(=O)N[C@@H](Cc1ccccc1)C(=O)O].[O=C([C@H](CN[*:3])N[*:1])[*:2]].L.L.V.[am]}|PEPTIDE2{[ac]}$PEPTIDE1,PEPTIDE2,2:R3-1:R2$$$V2.0)
Ki [2]: 11.8 µM | inhibition [3]: 54% | inhibition [4]: 60% | Ki [5]: 40 µM | inhibition [6]: inactive | inhibition [7]: 87% | inhibition [8]: 79% | Ki [9]: 1.8 µM

SMILES: CC(=O)NC[C@H](NC(=O)/C=C/C(=O)NCC(=O)NCC(=O)N[C@@H](Cc1ccccc1)C(=O)O)C(=O)N[C@H](C(=O)N[C@@H](C)C(=O)N[C@H](C(N)=O)C(C)C)C1CCCCC1 ({Fumaroyl(GlyGlyPheOH)}-[Dap](Ac)[Chg]AV-NH2)
IC50 [13]: Not Active | inhibition [3]: 23% | IC50 [10, 17]: 22 µM | Ki [11]: 12.4 µM | inhibition [4]: 25% | inhibition [6]: 83% | inhibition [7]: 95% | inhibition [8]: 83% | Ki [9]: 0.3 µM | Ki [12]: 7 µM

SMILES: CC(C)C[C@H](NC(=O)[C@H]1O[C@@H]1C(=O)O)C(=O)NCCCCN=C(N)N [E-64]
Ki [16]: 0.29 µM
